Measurements from ChEMBL document CHEMBL3797181, “Structure-Based Optimization of a Small Molecule Antagonist of the Interaction Between WD Repeat-Containing Protein 5 (WDR5) and Mixed-Lineage Leukemia 1 (MLL1)” (J Med Chem, 2016).
Positions of bridges follow the written chain, without caps; N, C: chain ends. Non-standard residues stand in square brackets, D forms with d. Residues, ends and D or L forms follow the SMILES beside them. *: point of attachment. d(αMeK) = C[C@@](N)(CCCCN)C(=O)O; dPhg = N[C@@H](C(=O)O)c1ccccc1; Isobutyryl = CC(C)C(=O)*; Abu = CC[C@H](N)C(=O)O

Assays:
[1] = Apparent solubility of compound in acetonitrile; format: physicochemical
[2] = Apparent solubility of compound in methanol; format: physicochemical
[3] = Apparent solubility of compound in DMSO; format: physicochemical
[4] = Apparent permeability from apical to basolateral side in human Caco2 cells; format: ADME, cell-based; conditions: Caco-2
[5] = Apparent permeability from basolateral to apical side in human Caco2 cells; format: ADME, cell-based; conditions: Caco-2
[6] = Metabolic stability in mouse liver microsomes assessed as parent compound remaining after 0.5 hrs; format: ADME; conditions: read-out: Stability
[7] = Metabolic stability in mouse plasma assessed as parent compound remaining after 0.5 hrs; format: ADME, cell-free; conditions: read-out: Stability
[8] = Cmax in NOD/SCID mouse plasma at 3 mg/kg, iv up to 24 hrs; format: ADME, organism-based; set-up: dose 3 mg/kg, route intravenous
Summary of the method: (§1)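 Female NOD-SCID mice, n = 3 per route, received 3 mg/kg IV or 30 mg/kg IP, with an undosed control group (n = 3). Blood was drawn at 5, 15, 30 min and 1, 2, 4, 6 and 24 h. Plasma was separated by centrifugation and stored at −80 °C until analysis. Cmax, Tmax, t1/2, AUC, Cl and VD were derived.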

[9] = Tmax in NOD/SCID mouse plasma at 3 mg/kg, iv; format: ADME, organism-based; summary of the method: as §1
[10] = Half life in NOD/SCID mouse plasma at 3 mg/kg, iv; format: ADME, organism-based; summary of the method: as §1
[11] = AUC in NOD/SCID mouse plasma at 3 mg/kg, iv up to 24 hrs; format: ADME, organism-based; set-up: time < 24 hr, dose 3 mg/kg, route intravenous; summary of the method: as §1
[12] = Clearance in NOD/SCID mouse plasma at 3 mg/kg, iv up to 24 hrs; format: ADME, organism-based; summary of the method: as §1
[13] = Volume of distribution in NOD/SCID mouse plasma at 3 mg/kg, iv up to 24 hrs; format: ADME, organism-based; summary of the method: as §1
[14] = Cmax in NOD/SCID mouse plasma at 30 mg/kg, ip up to 24 hrs; format: ADME, organism-based; set-up: dose 30 mg/kg, route intraperitoneal; summary of the method: as §1
[15] = Tmax in NOD/SCID mouse plasma at 30 mg/kg, ip; format: ADME, organism-based; summary of the method: as §1
[16] = AUC in NOD/SCID mouse plasma at 30 mg/kg, ip up to 24 hrs; format: ADME, organism-based; set-up: dose 30 mg/kg, time < 24 hr, route intraperitoneal; summary of the method: as §1
[17] = Bioavailability in NOD/SCID mouse plasma at 30 mg/kg, ip up to 24 hrs; format: ADME, organism-based
[18] = test system: MV4-11; assay: Growth inhibition of human MV4-11 cells assessed as reduction in cell viability after 3 days; format: functional; conditions: MV4-11, 72 h
[19] = Growth inhibition of human MOLM13 cells assessed as reduction in cell viability after 3 days; format: functional; conditions: MOLM-13, 72 h
[20] = Growth inhibition of human KOPN8 cells assessed as reduction in cell viability after 3 days; format: functional; conditions: KOPN-8, 72 h

Compound	solubility [1]	solubility [2]	solubility [3]	further results
Cc1cccc(C(=O)Nc2cc(-c3ccc(CN4CCOCC4)cc3)ccc2N2CCN(C)CC2)c1	soluble	soluble	soluble	–
Cc1cccc(C(=O)Nc2cc(-c3ccc(N4CCCC4)cc3)ccc2N2CCN(C)CC2)c1	soluble	soluble	soluble	–
Cc1cccc(C(=O)Nc2cc(-c3cccc4c3OCC4)ccc2N2CCN(C)CC2)c1	soluble	soluble	soluble	–
Cc1cccc(C(=O)Nc2cc(-c3ccccc3CN3CCOCC3)ccc2N2CCN(C)CC2)c1	soluble	soluble	soluble	–
Cc1cccc(C(=O)Nc2cc(-c3cccc(CN4CCOCC4)c3)ccc2N2CCN(C)CC2)c1	soluble	soluble	soluble	–
CN1CCN(c2ccc(-c3cccc(CN4CCOCC4)c3)cc2NC(=O)c2c[nH]c(=O)cc2C(F)(F)F)CC1	–	–	–	Papp A→B [4]: 0.1 ×10⁻⁶ cm/s; Papp B→A [5]: 16.8 ×10⁻⁶ cm/s; remaining at 0.5 h [6]: 85%; remaining at 0.5 h [7]: 100%; Cmax [8]: 1.26 µM; Tmax [9]: 5 min; half-life [10]: 287 min; AUC at 24 h [11]: 1010 ng·h/mL; clearance [12]: 53.9 mL/min/kg; Vd [13]: 15.6 L/kg; Cmax [14]: 6.85 µM; Tmax [15]: 15 min; AUC at 24 h [16]: 6810 ng·h/mL; bioavailability [17]: 67%
Cc1cccc(C(=O)Nc2cc(-c3cccc(N4CCCC4)c3)ccc2N2CCN(C)CC2)c1	soluble	soluble	soluble	–
Cc1cccc(C(=O)Nc2cc(-c3ccc4c(c3)CCO4)ccc2N2CCN(C)CC2)c1	soluble	soluble	soluble	–
CC[C@@H]1NC(=O)[C@H](CCCNC(=N)N)NC(=O)[C@](C)(NC(=O)C(C)C)CCCCNC(=O)[C@@H](c2ccccc2)NC1=O (Isobutyryl-[d(αMeK)]R[Abu][dPhg]; lactam 1-C)	–	–	–	GI50 [18]: 12.4 µM; GI50 [19]: 24 µM; GI50 [20]: 29.7 µM
